Experimental data as given in ChEMBL document CHEMBL1133676, “Synthesis and hypolipidemic and antiplatelet activities of alpha-asarone isomers in humans (in vitro), mice (in vivo), and rats (in vivo)” (2000).

Assays:
Type in all cases: functional
Rattus norvegicus [1] = experiment: HDL (high density lipoproteins) cholesterol level in Wistar male rats at a dose of 80 mg/kg
Procedure, shortened: (§1)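 Agents in oil (5 mL/kg) were given once daily by gastric intubation. Doses were 80 mg/kg for test agents and 150 mg/kg for the positive control; chow-fed and vehicle-oil groups served as controls. After a 16 h fast and ether anesthesia, ocular-puncture blood was drawn. Serum lipids were measured by kit spectrophotometry; Student's t-test, n = 9–10.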

Rattus norvegicus [2] = experiment: Total cholesterol level in Wistar male rats administered at a dose of 80 mg/kg; procedure, shortened: as §1
Rattus norvegicus [3] = experiment: Triglyceride level in Wistar male rats administered at a dose of 80 mg/kg; procedure, shortened: as §1
Rattus norvegicus [4] = experiment: LDL (low density lipoproteins) cholesterol level in Wistar male rats at a dose of 80 mg/kg
Procedure, shortened: (§2)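 Compounds in oil (5 mL/kg) were given by gastric intubation once daily, at 80 mg/kg or 150 mg/kg for clofibrate. Rats were then fasted 16 h […], and serum lipids were measured spectrophotometrically with kits; Student's t-test.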

Homo sapiens [5] = species: Homo sapiens; experiment: In vitro inhibition of human platelet aggregation induced by 10 uM ADP after incubation at 150 uM
Procedure, shortened: (§3)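 Born turbidimetric assay in citrated platelet-rich plasma from healthy male volunteers, with platelet-poor plasma set as 100% transmission. Agents in 95% ethanol were preincubated with PRP for 2 min at 37 °C, stirred at 1000 rpm.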

Mus musculus [6] = experiment: Effect on acute pulmonary thromboembolism in mice at 25 mg/kg expressed as no. of killed or paralyzed to no. of tested observed after 10 min
Homo sapiens [7] = species: Homo sapiens; experiment: In vitro inhibition of human platelet aggregation induced by 10 uM ADP after incubation at 200 uM; procedure, shortened: as §3
Homo sapiens [8] = species: Homo sapiens; experiment: In vitro inhibition of human platelet aggregation induced by 10 uM ADP after incubation at 100 uM; procedure, shortened: as §3
Homo sapiens [9] = species: Homo sapiens; experiment: In vitro inhibition of human platelet aggregation induced by 10 uM ADP after incubation at 250 uM; procedure, shortened: as §3
Mus musculus [10] = experiment: Effect on acute pulmonary thromboembolism in mice at 25 mg/kg
Mus musculus [11] = experiment: Effect on acute pulmonary thromboembolism in mice at 100 mg/kg expressed as no. of killed or paralyzed to no. of tested observed after 10 min
Procedure, shortened: (§4)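 Male Swiss mice (29.4 ± 2.6 g) were given a single ip dose 1 h before a rapid tail-vein injection of collagen (25 μg/mouse) plus epinephrine (27 μg/mouse) in 0.154 M NaCl. Vehicles were miglyol 812 for asarones, or DMSO with Sörensen phosphate buffer pH 7.0 for ketorolac, at 0.1 mL/10 g. Death or paralysis was scored within 10 min; controls received vehicle only; χ² test.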

Mus musculus [12] = experiment: Effect on acute pulmonary thromboembolism in mice at 100 mg/kg
Procedure, shortened: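 Male Swiss mice (29.4 ± 2.6 g) received a single ip dose 1 h before a rapid tail-vein injection of collagen (25 μg/mouse) plus epinephrine (27 μg/mouse) in 0.154 M NaCl. Asarones were given in miglyol 812, and ketorolac in DMSO/Sörensen phosphate buffer pH 7.0, at 0.1 mL/10 g. Death or paralysis was scored within 10 min and reported as % protected versus vehicle controls; χ² test.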

Mus musculus [13] = experiment: Effect on acute pulmonary thromboembolism in mice at 50 mg/kg expressed as no. of killed or paralyzed to no. of tested observed after 10 min; procedure, shortened: as §4
Mus musculus [14] = experiment: Effect on acute pulmonary thromboembolism in mice at 50 mg/kg; procedure, shortened: as §4
Homo sapiens [15] = species: Homo sapiens; experiment: In vitro inhibition of human platelet aggregation induced by 10 uM ADP after incubation at 300 uM; procedure, shortened: as §3
Rattus norvegicus [16] = experiment: LDL (low density lipoproteins) cholesterol level in Wistar male rats at 150 mg/kg; procedure, shortened: as §2
Rattus norvegicus [17] = experiment: Triglyceride level in Wistar male rats at a dose of 150 mg/kg; procedure, shortened: as §1
Rattus norvegicus [18] = experiment: Total cholesterol level in Wistar male rats at a dose of 150 mg/kg; procedure, shortened: as §1
Rattus norvegicus [19] = experiment: HDL (high density lipoproteins) cholesterol level in Wistar male rats at 150 mg/kg; procedure, shortened: as §1
Rattus norvegicus [20] = species: Rattus norvegicus; experiment: HDL (high density lipoproteins) cholesterol level in Wistar male rats; procedure, shortened: as §1
Rattus norvegicus [21] = species: Rattus norvegicus; experiment: Cholesterol level in Wistar male rats; procedure, shortened: as §1
Rattus norvegicus [22] = species: Rattus norvegicus; experiment: Triglyceride level in Wistar male rats; procedure, shortened: as §1
Rattus norvegicus [23] = species: Rattus norvegicus; experiment: LDL (low density lipoproteins) cholesterol level in Wistar male rats; procedure, shortened: as §2
Rattus norvegicus [24] = experiment: Total cholesterol level in Wistar male rats at a dose of 80 mg/kg; procedure, shortened: as §2
Rattus norvegicus [25] = experiment: Triglyceride level in Wistar male rats at a dose of 80 mg/kg; procedure, shortened: as §2

SMILES: C/C=C/c1ccc(OC)c(OC)c1OC.CC(C)CCC[C@@H](C)[C@H]1CC[C@H]2[C@@H]3CC=C4C[C@@H](O)CC[C@]4(C)[C@H]3CC[C@]12C
- HDL cholesterol (Rattus norvegicus [1]): 42.8 mg/dL
- Total cholesterol (Rattus norvegicus [2]): 96.6 mg/dL
- Triglyceride level (Rattus norvegicus [3]): 125 mg/dL
- LDL cholesterol (Rattus norvegicus [4]): 30.1 mg/dL

SMILES: CC(=O)Oc1ccccc1C(=O)O [ASPIRIN]
- Inhibition (Homo sapiens [5]): 37.1%
- No. of killed or paralyzed (Mus musculus [6]): 28
- Inhibition (Homo sapiens [7]): 48.5%
- Inhibition (Homo sapiens [8]): 31.2%
- Inhibition (Homo sapiens [9]): 56.4%
- Protected (Mus musculus [10]): 45%

SMILES: O=C(c1ccccc1)c1ccc2n1CCC2C(=O)O (configuration not stated) [KETOROLAC]
- No. of killed or paralyzed (Mus musculus [11]): 16
- Protected (Mus musculus [12]): 33%

SMILES: C/C=C/c1cc(OC)c(OC)cc1OC [TRANS-ASARONE]
- No. of killed or paralyzed (Mus musculus [13]): 13
- Protected (Mus musculus [14]): 0%
- Inhibition (Homo sapiens [5]): 14.7%
- Inhibition (Homo sapiens [15]): 47%
- Inhibition (Homo sapiens [7]): 40.3%
- Inhibition (Homo sapiens [8]): 4%
- No. of killed or paralyzed (Mus musculus [11]): 10
- Protected (Mus musculus [12]): 44%
- Inhibition (Homo sapiens [9]): 30.3%

SMILES: C/C=C/c1c(OC)ccc(OC)c1OC.CC(C)CCC[C@@H](C)[C@H]1CC[C@H]2[C@@H]3CC=C4C[C@@H](O)CC[C@]4(C)[C@H]3CC[C@]12C
- HDL cholesterol (Rattus norvegicus [1]): 30.2 mg/dL
- Total cholesterol (Rattus norvegicus [2]): 115 mg/dL
- Triglyceride level (Rattus norvegicus [3]): 162 mg/dL
- LDL cholesterol (Rattus norvegicus [4]): 48.2 mg/dL

SMILES: CC(C)CCC[C@@H](C)[C@H]1CC[C@H]2[C@@H]3CC=C4C[C@@H](O)CC[C@]4(C)[C@H]3CC[C@]12C.CCOC(=O)C(C)(C)Oc1ccc(Cl)cc1 [CLOFIBRATE + CHOLESTEROL]
- LDL cholesterol (Rattus norvegicus [16]): 46.1 mg/dL
- Triglyceride level (Rattus norvegicus [17]): 91.6 mg/dL
- Total cholesterol (Rattus norvegicus [18]): 85.8 mg/dL
- HDL cholesterol (Rattus norvegicus [19]): 22.1 mg/dL

SMILES: C/C=C/c1c(OC)cc(OC)cc1OC.CC(C)CCC[C@@H](C)[C@H]1CC[C@H]2[C@@H]3CC=C4C[C@@H](O)CC[C@]4(C)[C@H]3CC[C@]12C
- HDL cholesterol (Rattus norvegicus [1]): 37.9 mg/dL
- Total cholesterol (Rattus norvegicus [2]): 98.1 mg/dL
- Triglyceride level (Rattus norvegicus [3]): 116 mg/dL
- LDL cholesterol (Rattus norvegicus [4]): 36.9 mg/dL

SMILES: C/C=C/c1c(OC)cc(OC)cc1OC
- Inhibition (Homo sapiens [5]): 19%
- Inhibition (Homo sapiens [15]): 17.5%
- Inhibition (Homo sapiens [7]): 31%
- Inhibition (Homo sapiens [8]): 15.9%
- No. of killed or paralyzed (Mus musculus [11]): 30
- Protected (Mus musculus [12]): 25%
- Inhibition (Homo sapiens [9]): 7.5%

SMILES: C/C=C/c1ccc(OC)c(OC)c1OC
- No. of killed or paralyzed (Mus musculus [11]): 14
- Protected (Mus musculus [12]): 0%

SMILES: C/C=C/c1cc(OC)cc(OC)c1OC.CC(C)CCC[C@@H](C)[C@H]1CC[C@H]2[C@@H]3CC=C4C[C@@H](O)CC[C@]4(C)[C@H]3CC[C@]12C
- HDL cholesterol (Rattus norvegicus [1]): 39.2 mg/dL
- Total cholesterol (Rattus norvegicus [2]): 97.9 mg/dL
- Triglyceride level (Rattus norvegicus [3]): 140 mg/dL
- LDL cholesterol (Rattus norvegicus [4]): 35.8 mg/dL

SMILES: C/C=C/c1cc(OC)cc(OC)c1OC
- Inhibition (Homo sapiens [5]): 25.4%
- Inhibition (Homo sapiens [15]): 38.3%
- Inhibition (Homo sapiens [7]): 35.4%
- Inhibition (Homo sapiens [8]): 13%
- No. of killed or paralyzed (Mus musculus [11]): 12
- Protected (Mus musculus [12]): 52%
- Inhibition (Homo sapiens [9]): 38.3%

SMILES: CC(C)CCC[C@@H](C)[C@H]1CC[C@H]2[C@@H]3CC=C4C[C@@H](O)CC[C@]4(C)[C@H]3CC[C@]12C [CHOLESTEROL]
- HDL cholesterol (Rattus norvegicus [20]): 29 mg/dL
- Total cholesterol (Rattus norvegicus [21]): 111 mg/dL
- Triglyceride level (Rattus norvegicus [22]): 125 mg/dL
- LDL cholesterol (Rattus norvegicus [23]): 43.2 mg/dL

SMILES: C/C=C/c1cc(OC)c(OC)c(OC)c1.CC(C)CCC[C@@H](C)[C@H]1CC[C@H]2[C@@H]3CC=C4C[C@@H](O)CC[C@]4(C)[C@H]3CC[C@]12C
- HDL cholesterol (Rattus norvegicus [1]): 45.3 mg/dL
- Total cholesterol (Rattus norvegicus [2]): 93.4 mg/dL
- Triglyceride level (Rattus norvegicus [3]): 136 mg/dL
- LDL cholesterol (Rattus norvegicus [4]): 19.8 mg/dL

SMILES: C/C=C/c1cc(OC)c(OC)cc1OC.CC(C)CCC[C@@H](C)[C@H]1CC[C@H]2[C@@H]3CC=C4C[C@@H](O)CC[C@]4(C)[C@H]3CC[C@]12C [ALPHAASARONE AND CHOLESTEROL]
- HDL cholesterol (Rattus norvegicus [1]): 45.5 mg/dL
- Total cholesterol (Rattus norvegicus [24]): 113.6 mg/kg
- Triglyceride level (Rattus norvegicus [25]): 219.3
- LDL cholesterol (Rattus norvegicus [4]): 24.4 mg/dL

SMILES: C/C=C/c1cc(OC)c(OC)c(OC)c1
- No. of killed or paralyzed (Mus musculus [11]): 17
- Protected (Mus musculus [12]): 19%
